In paper PMC8552233 (ACS Omega, 2021):
Where two headings read alike, the source gives them in different places.

How the values were obtained:
P. falciparum IspC [1] = target: T1, P. falciparum IspC (Plasmodium falciparum, UniProt O96693); test: Mechanism of inhibition; type: biochemical; conditions: for mode of inhibition with respect to DXP / mode of inhibition with respect to NADPH: Lineweaver-Burk plots; for mode of inhibition with respect to DXP: DXP varied 50-400 μM, NADPH 150 μM; for mode of inhibition with respect to NADPH: NADPH varied 6-30 μM, DXP 144 μM
T1 sequence (O96693 73-488): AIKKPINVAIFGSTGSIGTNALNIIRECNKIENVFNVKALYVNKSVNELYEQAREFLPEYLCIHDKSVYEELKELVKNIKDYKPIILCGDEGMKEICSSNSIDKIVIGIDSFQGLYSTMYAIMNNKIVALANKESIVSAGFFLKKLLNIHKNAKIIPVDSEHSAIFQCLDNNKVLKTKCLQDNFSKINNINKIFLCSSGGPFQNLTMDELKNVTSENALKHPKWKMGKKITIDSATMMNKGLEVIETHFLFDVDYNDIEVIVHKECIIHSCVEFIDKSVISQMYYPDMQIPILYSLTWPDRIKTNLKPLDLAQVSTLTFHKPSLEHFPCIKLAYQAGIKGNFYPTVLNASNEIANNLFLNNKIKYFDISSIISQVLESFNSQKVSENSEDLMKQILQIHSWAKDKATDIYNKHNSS
In short: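 N-terminal His6-tagged recombinant enzyme, expressed in E. coli Rosetta2(DE3) and purified by TALON affinity chromatography. […] NADPH oxidation read at 340 nm. Mode taken from Lineweaver–Burk linear fits, Ki from secondary plots; at least triplicate.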

P. falciparum IspC [2] = target: T1, P. falciparum IspC; test: P. falciparum IspC inhibition assay; type: biochemical
In short: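 His6-tagged recombinant enzyme (E. coli Rosetta2(DE3), TALON-purified), 0.86 μM in 100 mM Tris pH 7.8, 25 mM MgCl2. Preincubated 10 min at 37 °C with inhibitor, then 150 μM NADPH added for 5 min. Reaction started with 144 μM DXP and A340 followed at 37 °C. IC50 from nonlinear sigmoidal fit of fractional activity versus inhibitor concentration; duplicate.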

[3] = cited from earlier work
P. falciparum IspC [4] = target: T1, P. falciparum IspC; conditions: cited from earlier work
[5] = system: Mycobacterium tuberculosis; conditions: antibacterial activity; cited from earlier work

SMILES | mode of inhibition with respect to DXP (P. falciparum IspC [1]) | mode of inhibition with respect to NADPH (P. falciparum IspC [1]) | IC50 (P. falciparum IspC [2]) [nM] | serum half-life [3] | Ki (P. falciparum IspC [1]) [nM] | mode of inhibition with respect to DXP (P. falciparum IspC [4]) | mode of inhibition with respect to NADPH (P. falciparum IspC [4]) | MIC [5] [µg/mL] | Ki relative to DXP, fold higher than that of 3c (P. falciparum IspC [1]; 1d versus 3c) [fold]
O=C(CCc1ccccc1)N(O)C/C=C/P(=O)([O-])O.[Na+] [1b, Sodium Hydrogen [(1E)-3-(N-hydroxy-3-phenylpropanamido)prop-1-en-1-yl]phosphonate] | competitive | uncompetitive | 1310 |  |  |  |  |  | 
CC(=O)N(O)CCCP(=O)(O)O [2a, FR900098] | competitive | uncompetitive |  | short | 9 | competitive | uncompetitive | > 500 | 
O=C(CCCc1ccccc1)N(O)C/C=C/P(=O)([O-])O.[Na+] [2b, Sodium Hydrogen [(1E)-3-(N-hydroxy-4-phenylbutanamido)prop-1-en-1-yl]phosphonate] | competitive | uncompetitive | 900 |  |  |  |  |  | 
O=C(CCCc1ccccc1)N(O)CCCP(=O)([O-])O.[Na+] [4a] | competitive | uncompetitive | 1340 |  |  |  |  |  | 
O=CN(O)CCCP(=O)(O)O [1a, fosmidomycin] |  |  |  | short |  | competitive | uncompetitive |  | 
CC(=O)N(CCCP(=O)([O-])O)OCc1ccc(-c2ccccc2)cc1.[Na+] [3c] | competitive | competitive | 804 |  |  |  |  |  | 
CCCCC(=O)N(O)CCCP(=O)([O-])O.[Na+] [3a, Sodium Hydrogen-3-(N-hydroxypentanamido)propylphosphonate] | competitive | uncompetitive | 2450 |  |  |  |  |  | 
CC(=O)N(C/C=C/P(=O)([O-])O)OCc1ccc(-c2ccccc2)cc1.[Na+] [1d] | competitive | competitive | 5670 |  |  |  |  |  | 3
